# This excerpt belongs to a sample that is enriched for hits.
# bCat KO growth: beta-catenin-lacking colon tumor cell growth suppression; HCT116 beta-catenin knockout viability, CellTiter-Glo, 60 h; active compounds read low; 140,000 compounds, 1.5% hits; viability, % at 10 µM; AID 818;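 active = viability at or under a set limit, the compound median less 4 SD, cut at about 6% in these data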;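 note: 0% = Hyamine 1622 control at 20 µM and 100% = untreated cell control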
# H69AR growth 86K: growth inhibitors of human H69AR lung tumor cells; H69AR lung tumor viability, ATP luminescence, 72 h; active compounds read low; viability, % at 10 µM; 85,000 compounds, 6% hits; AID 598;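 active = viability at or below 40%; inactive = viability above 40%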;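 note: multidrug resistant small cell line overexpressing MRP-1 efflux transporter; 100% = mean luminescence of untreated control wells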
# Lung fibro prol: blocks proliferation of human lung fibroblasts; viability, % at 10 µM; AID 719; 85,000 compounds, 1.1% hits; LL 47 human lung fibroblast viability, ATP luminescence; active compounds read low;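 active = viability at or below 50% in the single dose screen; inactive = viability above 50%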;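 note: compound exposure lasted 72 h before the ATP readout; 100% = median luminescence of untreated cell-only wells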
#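 test system = LL 47 human lung fibroblasts | amount = 1,150 fibroblasts seeded per well | medium = 15% FBS in IMEM | times = overnight cell rest, 72 h compound treatment at 37 °C | measured by = CellTiter-Glo luminescence measuring cellular ATP | read-out = viability percentage against median untreated-cell control | benchmarks = cell-only wells, no compound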
# PTEN del growth: growth suppressors of cells with PTEN tumor suppressor deletion | HCT116 PTEN-null viability, CellTiter-Glo, 60 h; active compounds read low | viability, % at 10 µM | 140,000 compounds, 1.2% hits | AID 827;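 active = viability at or below a set limit, 4 SD under the median of all tested compounds, cut at about 3.7% in these data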;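 note: PTEN knockout HCT116 line with beta catenin targeted HCT116 as companion control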
# HUVEC inhibit: blocks proliferation of human endothelial cells. 86,000 compounds, 1.1% hits. HUVEC proliferation, CellTiter-Glo luminescence, 72 h; active compounds read low. AID 648. viability, % at 10 µM (by protocol);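 active = viability at or below 30%; inactive = viability above 30%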;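 note: 100% = median luminescence of DMSO-only cell control wells on each plate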
# The depositor's hits bear a star; . = not tested or not shown.
SMILES,bCat KO growth,H69AR growth 86K,Lung fibro prol,PTEN del growth,HUVEC inhibit
CC(=O)Nc1ccc(C(=O)CSc2cc(C)c3cccc(C)c3n2)cc1,99,.,.,96,.
Cc1sc2nc(SCC(=O)NCc3ccco3)n(Cc3ccccc3)c(=O)c2c1C,63,3.1*,90,64,30*
Oc1c(CN2CCCCC2)cc(Br)c2cccnc12,1.7*,.,.,1.4*,.
Cc1ccc2nc(C)/c(=N\O)c(C)nc2c1,88,6.8*,98,87,93
COC(=O)c1cccc(Cn2c(Cl)c(/C=N/NC(=O)c3ccccc3Cl)sc2=O)c1,90,31*,97,78,79
C=CCOc1ccc(/C=N/O)cc1Cl,85,.,.,89,.
COC(=O)C1(C(F)(F)F)N=C2Sc3ccccc3N2C(N2CCOCC2)=N1 (centres undefined),4.7*,94,103,17,99
CC(C)Cc1cc(C(=O)Nc2cc(C(F)(F)F)ccc2Cl)no1,80,78,92,87,118
N#Cc1c(NC(=O)CSc2nnnn2C2CCCC2)sc2c1CCCC2,89,7.7*,93,111,102
O=[N+]([O-])c1cc(-c2nc(-c3ccncc3)no2)ccc1Cl,2.8*,.,.,2.3*,.
c1ccc2c(N3CCCCC3)nc(N3CCCCC3)nc2c1,58,54,95,51,77
O=C(/C=C/c1ccc([N+](=O)[O-])cc1)c1cccnc1,1.4*,.,.,1.6*,.
Cc1ccc2nc(C)c3c(c2c1)COC3,80,.,.,78,.
Cc1ccc(C)c(N2CCN(CCCNC(=O)Cn3cc4c(n3)CCCCC4)CC2)c1,2.1*,50,84,1.7*,22*
CCN(CC)S(=O)(=O)c1ccc(N=Cc2c(C)c(C#N)c(=O)n(C)c2O)cc1,88,.,.,95,.
COc1ccccc1-n1cnc(N)c1C(C)=O,113,88,98,103,96
CC(NC(=O)CN(c1cccc(C(F)(F)F)c1)S(=O)(=O)c1ccc(Cl)c([N+](=O)[O-])c1)c1ccccc1 (centres undefined),5.8*,.,.,20,.
Cc1noc(C)c1CSc1cc(C)c2ccccc2n1,92,22*,90,80,97
Cc1sc2nc(SCC(=O)NCc3ccco3)n(-c3ccccc3)c(=O)c2c1C,92,55,88,89,80
O=C(/C=C/c1cccc(OCc2ccccc2)c1)c1cccnc1,2.7*,.,.,0.7*,.
O=C(/C=C/c1c(F)cccc1Cl)c1ccc(F)cc1,4.3*,.,.,2.4*,.
O=c1[nH][nH]c(-c2ccccc2O)c1C(C[N+](=O)[O-])c1cccc(Cl)c1 (centres undefined),5.9*,.,.,8,.
CC1(C)Cc2c(C#N)c(N3CCN(C(=O)c4ccccc4)CC3)nc(Cc3ccccc3)c2CO1,84,29*,97,70,83
COc1cc(/C=C2\C(=O)N(CCC#N)N=C2C)c(Br)cc1OC(C)C,84,16*,85,77,69
CCn1nc(C)c(/C=N/NC(=O)c2ccc3c(c2)c(C)c(C)n3Cc2ccccc2)c1C,91,.,.,88,.
SMILES,bCat KO growth,H69AR growth 86K,Lung fibro prol,PTEN del growth,HUVEC inhibit
CC1(C)Cc2c(C#N)c(OCC(=O)c3ccc(Cl)cc3)nc(-c3ccoc3)c2CO1,64,50,39*,76,76
CCOC(=O)c1cc2c(N)c(C(=O)c3cc(C#N)c(SC)nc3C)sc2nc1C,66,16*,.,17,42
Cc1nc2ccccc2nc(C)c1=NO,82,27*,93,99,95
COC(=O)c1c(NC(=O)CN2CCN(c3ccccc3OC)CC2)c2cc(C)ccc2n1C,88,29*,87,95,66
CCOC(=O)N1CCN(c2c(F)cc3[nH]c(=S)[nH]c3c2Br)CC1,35,8.9*,60,35,78
Cc1ccc(-c2nnc3ccc(SCC(=O)N4CCc5ccccc54)nn23)cc1,89,32*,85,94,45
Cc1cc(=O)oc2ccc(OCC(=O)N3CCC(C)CC3)cc12,106,82,94,114,102
Cc1ccc(N(C(=O)Cc2c[nH]c3ccccc23)C(C(=O)NC2CCCCC2)c2ccco2)cc1 (centres undefined),44,.,.,29,.
O=C(Nc1ccc(F)cc1)c1sc(Cl)nc1-c1ccccc1,103,.,.,95,.
Cc1cc(S(=O)(=O)N2CCN=C2c2ccccc2)c(C)cc1Cl,82,.,.,81,.
COc1ccccc1NC(=O)Cn1nnc(-c2ccccc2NC(=O)c2cccs2)n1,29,30*,87,55,49
CCc1cc2c(=O)n(Cc3ccco3)c(SCC(=O)N3CCCc4ccccc43)nc2s1,61,102,89,60,90
Cc1ccc(S(=O)(=O)c2c(N)n(CCC(C)C)c3nc4ccccc4nc23)cc1,8,92,95,2.6*,65
CCOC(=O)c1[nH]c(C)c(C(=O)Nc2cc(OC)ccc2OC)c1C,18,28*,60,19,56
CCN(C1CCCCC1)S(=O)(=O)c1ccc(S(=O)(=O)N(CC(=O)Nc2ccccc2)C2CC2)cc1,94,58,87,104,92
COc1ccc(Nc2cc(C)nc3nc(C)nn23)cc1Cl,76,72,106,95,104
Cn1c(SCC(=O)Nc2cccc(Br)c2)nnc1-c1cc2ccccc2o1,2.6*,97,57,2.2*,92
COc1ccc(N2CCN(Cc3cc(=O)oc4cc(C)c(Cl)cc34)CC2)cc1,90,24*,80,94,91
O=C(Nc1ccc(Cl)cn1)c1ccc(-c2cc(Cl)ccc2Cl)o1,3.1*,.,.,7,.
Cc1cc(C)n(-c2nnc3n2N=C(c2ccccc2)CS3)n1,100,82,105,105,88
CCC(C(=O)c1ccc2ncccc2c1)c1ccccc1 (centres undefined),86,.,.,79,.
O=C(C[n+]1cc2ccccc2c2ccccc21)c1ccccc1,34,.,.,48,.
COc1cc(N2CCCC2)c(OC)cc1/C=C(/C#N)c1cccc(F)c1,72,25*,88,68,95
O=C(CNC(=O)c1ccc(Oc2ccccc2)cc1)OC1CCCCC1=O (centres undefined),106,.,.,102,.
CCOc1ccccc1C(=O)NC(C)c1ccc2c(c1)OCO2 (centres undefined),23,24*,97,26,65
SMILES,bCat KO growth,H69AR growth 86K,Lung fibro prol,PTEN del growth,HUVEC inhibit
CC1CCN(S(=O)(=O)c2ccc(NC(=O)CN3CCOCC3)cc2)CC1,103,102,109,95,108
N#Cc1c(NC(=O)CSc2nc(N)cc(=O)[nH]2)sc2c1CCCCCC2,60,79,88,77,95
CC(C)N1CC(O)=C(c2nc3ccccc3c(=O)[nH]2)C1=N,82,93,99,79,87
COc1ccc(-c2nc3cnccn3c2Nc2ccc3c(c2)OCO3)cc1,70,24*,84,64,78
CCOc1cccc2cc(-c3csc(NC(=O)CCC(=O)N4CCN(C)CC4)n3)c(=O)oc12,.,33*,66,.,78
CC(C)CCn1c(N)c(S(=O)(=O)c2cccs2)c2nc3ccccc3nc21,30,40*,84,22,74
